Laboratory results taken from BindingDB's records for doi:10.1016/j.ejmech.2019.111920 (Jagiellonian University Medical College, 2020).

Biological target: T1, Sodium- and chloride-dependent GABA transporter 2 (Mus musculus, UniProt P31649)
T1 sequence (P31649 whole entry): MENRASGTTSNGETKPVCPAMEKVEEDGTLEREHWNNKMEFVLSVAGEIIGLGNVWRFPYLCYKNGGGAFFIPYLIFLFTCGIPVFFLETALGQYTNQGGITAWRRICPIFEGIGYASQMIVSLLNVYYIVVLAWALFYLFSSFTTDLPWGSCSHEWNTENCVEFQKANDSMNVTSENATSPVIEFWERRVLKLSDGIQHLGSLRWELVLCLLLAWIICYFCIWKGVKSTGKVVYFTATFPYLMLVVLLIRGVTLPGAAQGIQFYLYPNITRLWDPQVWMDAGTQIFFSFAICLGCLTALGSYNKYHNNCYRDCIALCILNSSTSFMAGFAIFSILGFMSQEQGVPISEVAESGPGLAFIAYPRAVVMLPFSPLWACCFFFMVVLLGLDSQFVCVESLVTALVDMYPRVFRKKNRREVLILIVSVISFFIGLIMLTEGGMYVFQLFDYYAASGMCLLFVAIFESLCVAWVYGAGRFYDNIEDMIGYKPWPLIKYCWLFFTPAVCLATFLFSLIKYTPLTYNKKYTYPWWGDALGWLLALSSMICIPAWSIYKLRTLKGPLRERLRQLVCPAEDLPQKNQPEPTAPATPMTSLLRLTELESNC
Assay: Inhibition of mouse GAT2 expressed in HEK293 cell line assessed as inhibition of [3H]GABA uptake measured after 35 mins by liquid scintillation method
How it was run: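 [3H]GABA uptake assay at each mGAT subtype, with screening at 100 µM inhibitor. […] Otherwise, the remaining uptake at 100 µM is reported as a percentage. Values without SEM come from a single triplicate experiment.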

Work on Cc1ccsc1C(=CCCN(C)C(CO)C(=O)NCc1ccc(Cl)cc1)c1sccc1C (stereo unspecified) yielded an IC50 of 15.8 µM.
Work on Cc1ccsc1C(=CCCN(C)C(CCO)C(=O)NCc1ccc(F)cc1F)c1sccc1C (stereo unspecified) yielded an IC50 of 10 µM.
Compound O=C(O)C1=CCCN(CCO/N=C/c2ccccc2-c2ccc(Cl)cc2Cl)C1 has an IC50 of 49 µM.
With Cc1ccsc1C(=CCCN(C)C(CC(C)O)C(=O)NCc1ccccc1)c1sccc1C (stereo unspecified) the IC50 was 8.91 µM.
With Cc1ccc(CNC(=O)C(CCO)N(C)CCC=C(c2sccc2C)c2sccc2C)cc1 (stereo unspecified) the IC50 was 9.77 µM.
O=C(O)C1=CCCN(CCON=C(c2ccccc2)c2ccccc2)C1 gave an IC50 of 631 µM.
Compound Cc1ccsc1C(=CCCN(C)C(CC(C)O)C(=O)NCc1ccc(Cl)cc1)c1sccc1C (stereo unspecified) has an IC50 of 10.5 µM.
With Cc1ccsc1C(=CCCN(C)C(CC(C)O)C(=O)NCc1ccc(F)cc1)c1sccc1C (stereo unspecified) the IC50 was 26.3 µM.
In the case of CC(=O)NCCC(C(=O)NCc1ccccc1Cl)N(C)CCC=C(c1sccc1C)c1sccc1C (stereo unspecified), the IC50 is reported as 4.47 µM.
Compound Cc1ccsc1C(=CCCN(C)C(CCO)C(=O)NCc1ccccc1)c1sccc1C (stereo unspecified) has an IC50 of 20.4 µM.
Cc1ccsc1C(=CCCN(C)C1CCc2onc(O)c2C1)c1sccc1C (stereo unspecified) was tested, and the IC50 was 25.7 µM.
Cc1ccsc1C(=CCCN(C)C(CCO)C(=O)NCc1ccccc1Cl)c1sccc1C (stereo unspecified) showed an IC50 of 10.5 µM.
Work on Cc1ccc(CNC(=O)C(CCN)N(C)CCC=C(c2sccc2C)c2sccc2C)cc1 (stereo unspecified) yielded an IC50 of 7.76 µM.
With Cc1ccsc1C(=CCCN(C)C(CO)C(=O)NCc1ccc(F)cc1)c1sccc1C (stereo unspecified) the IC50 was 22.4 µM.
Work on Cc1ccsc1C(=CCCN(C)C(CCO)C(=O)NCc1ccc(F)cc1)c1sccc1C (stereo unspecified) yielded an IC50 of 5.62 µM.
Cc1ccsc1C(=CCCN(C)C(CO)C(=O)NCc1ccccc1)c1sccc1C (stereo unspecified) gave an IC50 of 30.9 µM.
With NCC(O)C(=O)O (stereo unspecified) the IC50 was 229 µM.
In the case of Cc1ccsc1C(=CCCN(C)C(CCN)C(=O)NCc1ccccc1)c1sccc1C (stereo unspecified), the IC50 is reported as 5.5 µM.
Compound Cc1ccc(CNC(=O)C(CO)N(C)CCC=C(c2sccc2C)c2sccc2C)cc1 (stereo unspecified) has an IC50 of 24 µM.
Work on Cc1ccc(CNC(=O)C(CC(C)O)N(C)CCC=C(c2sccc2C)c2sccc2C)cc1 (stereo unspecified) yielded an IC50 of 17 µM.
In the case of Cc1ccsc1C(=CCCN(C)C(CC(C)O)C(=O)NCc1ccccc1Cl)c1sccc1C (stereo unspecified), the IC50 is reported as 10.4 µM.
